Data reported in ChEMBL document CHEMBL4818983, “Structure-activity relationship and hypoglycemic activity of tricyclic matrines with advantage of treating diabetic nephropathy” (Eur J Med Chem, 2020).
Activity calls are given as the source filed them. The rule behind the calls is not given here.

How the values were obtained:
Mus musculus [1] = assay: Antidiabetic activity in KK-Ay mouse assessed as effect on AGE level at 50 mg/kg, po for 24 hrs by ELISA (Rvb 2.85 +/- 0.92 ug/ml); format: functional
L6 = assay: Increase in glucose consumption in rat L6 cells after 24 hrs by glucose oxidase assay; format: functional, cell-based
In short: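 L6 myotubes treated with DMSO, compound or RGZ (20 μM) at the indicated concentrations for 24 h. Culture supernatants assayed for glucose consumption and lactate release; lysed cells assayed for ATP, normalized to protein. Mean ± SD of 3 independent experiments vs DMSO.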

Mus musculus [2] = assay: Antidiabetic activity in KK-Ay mouse assessed as effect on glycosylated haemoglobin level at 100 mg/kg, po for 50 days by glucose oxidase method (reference value: 8.74 +/- 1.08%); format: functional; conditions: time 50 day
In short: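 Lipogenic-diet KK-Ay mice given 50 or 100 mg/kg compound or 5 mg/kg rosiglitazone orally for 50 days, C57BL/6J as normal controls. Fasting blood glucose, glycosylated haemoglobin, AGE, insulin, HOMA-IR, cholesterol, LDL-c, TG, serum creatinine and BUN determined. Mean ± SD, 8-9 mice per group.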

Mus musculus [3] = assay: Antidiabetic activity in KK-Ay mouse assessed as effect on AGE level at 100 mg/kg, […] by ELISA (Rvb 2.85 +/- 0.92 ug/ml); format: functional
Mus musculus [4] = assay: Antidiabetic activity in KK-Ay mouse assessed as effect on HOMA-IR level at 50 mg/kg, […] by ELISA (reference value: 137 +/- 18.4); format: functional
Mus musculus [5] = assay: Antidiabetic activity in KK-Ay mouse assessed as effect on HOMA-IR level at 100 mg/kg, […] by ELISA (reference value: 137 +/- 18.4); format: functional
Mus musculus [6] = assay: Antidiabetic activity in KK-Ay mouse assessed as effect on LDL level at 50 mg/kg, po for 24 hrs by ELISA (reference value: 1.11 +/- 0.24 mM); format: functional
Mus musculus [7] = assay: Antidiabetic activity in KK-Ay mouse assessed as effect on LDL level at 100 mg/kg, po […] by ELISA (reference value: 1.11 +/- 0.24 mM); format: functional
Mus musculus [8] = assay: Antidiabetic activity in KK-Ay mouse assessed as effect on Triglycerides level at 50 mg/kg, […] by ELISA (reference value: 4.01 +/- 1.83 mM); format: functional
Mus musculus [9] = assay: Antidiabetic activity in KK-Ay mouse assessed as effect on Triglycerides level at 100 mg/kg, […] by ELISA (reference value: 4.01 +/- 1.83 mM); format: functional
Mus musculus [10] = assay: Antidiabetic activity in KK-Ay mouse assessed as effect on serum Creatinine level at 100 mg/kg, po for 24 hrs by ELISA (reference value: 124 +/- 35.1 uM); format: functional
Mus musculus [11] = assay: Antidiabetic activity in KK-Ay mouse assessed as effect on BUN level at 50 mg/kg, po for 24 hrs by ELISA (reference value: 12.8 +/- 2.97 mM); format: functional
Mus musculus [12] = assay: Antidiabetic activity in KK-Ay mouse assessed as effect on BUN level at 100 mg/kg, po for 24 hrs by ELISA (reference value: 12.8 +/- 2.97 mM); format: functional
Mus musculus [13] = assay: Anti-diabetic activity in overnight fasted diabetic KK-Ay mouse assessed as reduction in blood glucose AUC at 50 to 100 mg/kg, po measured after 35 days by oral glucose tolerance test; format: functional, organism-based; conditions: dose 50-100 mg/kg, time 35.0 day
In short: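 KK-Ay mice orally treated with 50 or 100 mg/kg compound or 5 mg/kg rosiglitazone, C57BL/6J as normal controls. After 35 days of treatment, oral glucose tolerance test and insulin tolerance test run. Blood glucose plotted against time, AUC calculated. Mean ± SD, 8-9 mice per group.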

[14] = Effect on high fat diet-fed KK-Ay mouse model of obesity and diabetes assessed as food intake at 100 mg/kg, po (reference value: 5.67 +/- 0.55 g/day); format: ADME, organism-based; conditions: in vivo
In short: (§1)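 KK-Ay mice on lipogenic diet, with C57BL/6J mice as normal controls, dosed orally at 50 or 100 mg/kg (test) or 5 mg/kg (RGZ). Food intake (g/day), water intake (mL/day) and body weight recorded before and after treatment; body weight gain calculated. Mean±SD, 8-9 mice per group.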

[15] = Effect on high fat diet-fed po dosed C57BL/6J mouse model of obesity and diabetes assessed as water intake; format: organism-based; conditions: in vivo
[16] = Effect on high fat diet-fed KK-Ay mouse model of obesity and diabetes assessed as water intake at 100 mg/kg, po (reference value: 21.2 +/- 4.17 ml/day); format: ADME, organism-based; conditions: in vivo; in short: as §1
[17] = Effect on high fat diet-fed po dosed C57BL/6J mouse model of obesity and diabetes assessed as total body weight gain; format: organism-based; conditions: in vivo
[18] = Effect on high fat diet-fed KK-Ay mouse model of obesity and diabetes assessed as total body weight gain at 50 mg/kg, po (reference value: 43.5 +/- 5.24 g); format: ADME, organism-based; conditions: in vivo; in short: as §1
Mus musculus [19] = species on record: Mus musculus; assay: Anti-diabetic activity in high fat diet-fed C57BL/6J mouse model of obesity and diabetes assessed as reduction in urine glucose level measured after 24 hrs; format: functional, organism-based
In short: (§2)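 Before study end, 24-h urine collected from C57BL/6J controls and KK-Ay mice (untreated, oral 50 or 100 mg/kg compound, or 5 mg/kg rosiglitazone). Volume, glucose, total protein and microalbumin measured by kits. Mean ± SD, 8-9 mice per group, vs C57BL/6J or untreated KK-Ay.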

Mus musculus [20] = species on record: Mus musculus; assay: Anti-diabetic activity in high fat diet-fed C57BL/6J mouse model of obesity and diabetes assessed as decrease in microalbumin level in urine measured after 24 hrs; format: functional, organism-based; in short: as §2
Mus musculus [21] = assay: Anti-diabetic activity in high fat diet-fed KK-Ay mouse model of obesity and diabetes assessed as reduction in microalbumin level in urine at 50 to 100 mg/kg, po measured after 24 hrs; format: functional, organism-based; conditions: dose 50-100 mg/kg; in short: as §2
Mus musculus [22] = assay: Anti-diabetic activity in high fat diet-fed KK-Ay mouse model of obesity and diabetes assessed as improved pathological changes in kidney at 50 to 100 mg/kg, po by hematoxylin and eosin staining based histopathological analysis; format: functional, organism-based; conditions: dose 50-100 mg/kg
In short: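 Mice sacrificed at study end, with KK-Ay given 50 or 100 mg/kg compound or 5 mg/kg rosiglitazone orally and C57BL/6J as normal controls. Kidney and pancreas sections H&E stained, imaged at 200×, pathological changes scored. Mean ± SD of 8-9 mice per group.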

HepG2 = assay: Cytotoxicity against human HepG2 cells upto 160 uM after 24 hrs by MTT assay; format: cell-based; conditions: hepg2, 24 h
In short: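 HepG2 cells exposed to compound; cell growth measured; CC50 derived from the concentration–growth relationship.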

[23] = Effect on high fat diet-fed C57BL/6J mouse model of obesity and diabetes assessed as food intake; conditions: in vivo
Mus musculus [24] = assay: Anti-diabetic activity in high fat diet-fed KK-Ay mouse model of obesity and diabetes assessed as reduction in urine glucose level at 50 to 100 mg/kg, po measured after 24 hrs; conditions: dose 50-100 mg/kg

CCCC[C@@H]1[C@H]2CCCN3CCC[C@@H](CN1S(=O)(=O)c1ccc(C(F)(F)F)cc1)[C@@H]23
Activity (Mus musculus [1]): 1.59 µg/mL | Activity (L6): Dose-Dependent Effect | Activity (Mus musculus [2]): 6.75% | Activity (Mus musculus [3]): 1.13 µg/mL | Activity (Mus musculus [4]): 74.3 | Activity (Mus musculus [5]): 46.5 | Activity (Mus musculus [6]): 1.06 mM | Activity (Mus musculus [7]): 0.82 mM | Activity (Mus musculus [8]): 2.89 mM | Activity (Mus musculus [9]): 2.39 mM | Activity (Mus musculus [10]): 70.4 µM | Activity (Mus musculus [11]): 12.7 mM | Activity (Mus musculus [12]): 12.4 mM | Activity (Mus musculus [13]): Active | Activity [14]: 5.28 g/day | Activity [15]: 4.38 mL/day | Activity [16]: 11.9 mL/day | Activity [17]: 3.42 g | Activity [18]: 3.52 g | Activity (Mus musculus [19]): Active | Activity (Mus musculus [20]): inactive | Activity (Mus musculus [21]): Active | Activity (Mus musculus [22]): Active | Activity (HepG2): Non-Toxic | Activity [23]: 4.29 g/day | Activity (Mus musculus [24]): Active
